Test results from ChEMBL document CHEMBL5370613, “Phenyl dialkynylcarbinols, a Bioinspired Series of Synthetic Antitumor Acetylenic Lipids” (J Med Chem, 2023).
Converted amounts (≈) assume the structure as drawn. The source made the active and inactive calls. No cut-off for these calls is given here.

Experiments:
[1] = Resistance index, ratio of IC50 for HSD17B11 knockout human U2OS cells to IC50 for human U2OS cells harboring wild type HSD17B11; format: functional
Outline: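 Wild-type and CRISPR HSD17B11-knockout U2OS cells were grown in DMEM/10% FBS at 37 °C. Viability was read by sulforhodamine B on exponentially growing cells, duplicate points, ≥3 independent experiments, with four-parameter logistic IC50. The index is the knockout IC50 divided by the wild-type IC50.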

[2] = AUC in female CD-1 mouse at 5 mg/kg, ip measured for 480 mins by LC-MS/MS analysis; format: ADME, organism-based; set-up: dose 5 mg/kg, time 480 min, route ip; conditions: in vivo
Outline: (§1)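 Female (or male, as per line) CD-1 mice, 3 per time point, given a single 5 mg/kg dose in 10% Kolliphor EL in saline (injections) or water (oral). Blood sampled 5–480 min; plasma extracted with CH₃CN and quantified by LC-MS/MS (ESI+, m/z 251.20) against a calibration curve in extracted plasma; parameters by non-compartmental analysis.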

[3] = Half life in female CD-1 mouse at 5 mg/kg, iv measured for 480 mins by LC-MS/MS analysis; format: ADME, organism-based; conditions: in vivo; outline: as §1
[4] = Solubility of compound in injection solution based on saline at approximately 1 mg incubated for 24 hrs by HPLC analysis; format: physicochemical
Outline: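 About 1 mg of compound was shaken in 500 μL of 0.9% NaCl with 10% Kolliphor EL for 24 h at ~20 °C. After centrifugation at 15 000 g for 5 min, the supernatant was diluted 1/50 and quantified by C18 HPLC at 254 nm against a calibration curve. Run twice.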

[5] = Clearance in female CD-1 mouse at 5 mg/kg, iv measured for 480 mins by LC-MS/MS analysis; format: ADME, organism-based; conditions: in vivo; outline: as §1
[6] = tested on: U2OS; test: Activation of unfolded protein response in human U2OS cells assessed as increase in PERK autophosphorylation at T980 residue at 1 uM incubated for 2 to 6 hrs by immunoblotting analysis; format: functional, cell-based; conditions: time 2-6 hrs
Outline: (§2)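 U2OS cells in complete growth medium treated at 1 μM for the indicated times, with 50 μM z-VAD-fmk added 1 h beforehand where stated; lysed in SDS buffer (Tris-HCl pH 6.8, 4% SDS) and immunoblotted, detected with HRP secondary antibodies and chemiluminescence.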

[7] = Tmax in female CD-1 mouse at 5 mg/kg, po measured for 480 mins by LC-MS/MS analysis; format: ADME, organism-based; conditions: in vivo
Outline: (§3)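 Female (IP, SC, PO) or male (PO) CD-1 mice received 5 mg/kg in 10% Kolliphor EL vehicle, 3 mice per time point. Plasma was sampled at 5, 15, 30, 60, 120, 360 and 480 min, acetonitrile-extracted and quantified by LC-MS/MS against a calibration in extracted plasma. Tmax was the time of the observed maximum concentration.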

[8] = tested on: U2OS; test: Induction of apoptosis in human U2OS cells assessed as cellular fragmentation; format: functional, cell-based
[9] = tested on: U2OS; test: Activation of unfolded protein response in human U2OS cells assessed as increase in PERK autophosphorylation at T980 residue at 1 uM incubated for 12 hrs in presence of z-VAD-fmk by immunoblotting analysis; format: functional, cell-based; outline: as §2
[10] = Toxicity in Balb/c mouse assessed as deteriorated health state with shaggy coat and diarrhea at 10 mg/kg, iv administered 3 times per week and measured on day 15; format: organism-based; conditions: in vivo, 360 h, time 15 day
Outline: (§4)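 Female adult Balb/c mice, 6 per group, received IV injections 3 times weekly for 3 weeks at 2, 5 or 10 mg/kg. Dosing solutions were 0.4, 1 and 2 mg/mL in saline with 10% Cremophor, given at 5 mL/kg, with IP substitution when IV was impossible. Mice were weighed thrice weekly and observed daily, with necropsy at endpoint.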

[11] = Volume of distribution at steady state in female CD-1 mouse at 5 mg/kg, iv measured for 480 mins by LC-MS/MS analysis; format: ADME, organism-based; conditions: in vivo, read-out: Vdss
Outline: (§5)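 CD-1 mice (female for all routes, male for IV and PO) were dosed at 5 mg/kg in 10% Kolliphor EL in saline (injections) or water (oral), 3 mice per time point. Blood was taken at 5–480 min, and plasma was extracted with acetonitrile. LC-MS/MS positive ESI, m/z 251.20. Parameters came from non-compartmental analysis with a plasma calibration curve.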

[12] = Volume of distribution in elimination phase in female CD-1 mouse at 5 mg/kg, po measured for 480 mins by LC-MS/MS analysis; format: ADME, organism-based; conditions: in vivo, read-out: Vz/F; outline: as §5
[13] = tested on: U2OS; test: Induction of ER stress in human U2OS cells expressing ER-moxGFP and Mito-mCherry assessed as vacuolization at 1 uM measured after 4 hrs by fluorescence microscopic analysis; format: functional, cell-based
Outline: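 U2OS stably co-expressing ER-moxGFP and Mito-mCherry, seeded on glass-bottom dishes in phenol red-free L-15 medium with 10% FBS, treated with 1 μM; z-stacks acquired over time on a 3D-SIM super-resolution microscope, shown as max-intensity projections.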

[14] = tested on: U2OS; test: Induction of ER stress in human U2OS cells assessed as vacuolization at 1 uM incubated for 12 hrs in presence of z-VAD-fmk by phase contrast microscopic analysis; format: functional, cell-based
Outline: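 U2OS cells pre-incubated 1 h with 50 μM z-VAD-fmk, then exposed 12 h to 1 μM compound; morphology viewed by phase contrast.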

[15] = Volume of distribution in elimination phase in male CD-1 mouse at 5 mg/kg, iv measured for 480 mins by LC-MS/MS analysis; format: ADME, organism-based; conditions: in vivo, read-out: Vz; outline: as §5
[16] = tested on: U2OS; test: Activation of unfolded protein response in human U2OS cells assessed as increase in HSP70 accumulation at 1 uM incubated for 12 hrs in presence of z-VAD-fmk by immunoblotting analysis; format: functional, cell-based; outline: as §2
[17] = tested on: U2OS; test: Cytotoxicity against human U2OS cells with HSD17B11 knockout complemented with HSD17B11-GFP assessed as cell viability at 1 uM incubated for 72 hrs by SRB assay relative to control; format: functional; conditions: read-out: Activity
Outline: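 U2OS HSD17B11-KO cells stably complemented with GFP, HSD17B11-GFP or HSD17B13-GFP, exposed to 1 μM compound for 72 h in complete medium; viability read by SRB assay, in three independent experiments.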

[18] = Volume of distribution in elimination phase in female CD-1 mouse at 5 mg/kg, ip measured for 480 mins by LC-MS/MS analysis; format: ADME, organism-based; conditions: in vivo, read-out: Vz/F; outline: as §5
[19] = Toxicity in Balb/c mouse assessed as organ damage at 10 mg/kg, iv administered 3 times per week and measured on day 15; format: organism-based; conditions: in vivo, 360 h, time 15 day; outline: as §4
[20] = Tmax in female CD-1 mouse at 5 mg/kg, ip measured for 480 mins by LC-MS/MS analysis; format: ADME, organism-based; conditions: in vivo; outline: as §3
[21] = Oral bioavailability in male CD-1 mouse at 5 mg/kg measured for 480 mins by LC-MS/MS analysis; format: ADME, organism-based; conditions: in vivo; outline: as §5
[22] = Cmax in male CD-1 mouse at 5 mg/kg, iv measured for 480 mins by LC-MS/MS analysis; format: ADME, organism-based; set-up: time 480 min, dose 5 mg/kg, route iv; conditions: in vivo; outline: as §1
[23] = Toxicity in Balb/c mouse assessed as sign of toxicity administered as three escalating doses of 2 to 10 mg/kg, iv per week and measured for 10 days; format: organism-based; conditions: in vivo, 240 h, dose 2-10 mg/kg, time 10 day; outline: as §4
[24] = Clearance in male CD-1 mouse at 5 mg/kg, iv measured for 480 mins by LC-MS/MS analysis; format: ADME, organism-based; conditions: in vivo; outline: as §1

AUC at 8 h [2]: 201 ng·h/mL | half-life [3]: 40 min | solubility at 24 h [4]: 10.7 mM (≈ 2870 µg/mL) | clearance [5]: 47 mL/min/kg | Tmax [7]: 5 min | Vd [11]: 1.5 L/kg | Vd/F [12]: 69.4 L/kg | Vd [15]: 8.4 L/kg | Vd/F [18]: 34.4 L/kg | Tmax [20]: 5 min | bioavailability [21]: 6.1% | Cmax [22]: 7 µM | clearance [24]: 108 mL/min/kg
SMILES: C#C[C@H](O)C#Cc1ccc(CCCCCCCC)cc1
Ratio IC50 [1]: 214 | Activity [6]: Active | Activity [8]: Active | Activity [9]: Active | Activity [10]: Toxic | Activity [13]: Active | Activity [14]: Active | Activity [16]: Active | viability at 1 µM [17]: 0% | Activity [19]: Non-Toxic | Activity [23]: Non-Toxic
